SMILES strings stand for the structures.

The results in this text go back to ChEMBL document CHEMBL1154427, “Impact of dual infections on chemotherapeutic efficacy in BALB/c mice infected with major genotypes of Trypanosoma cruzi” (2007).

Common to all, as to format: functional
The test system of assay [1] is Trypanosoma cruzi. Put plainly: Antimicrobial activity against Trypanosoma cruzi and Trypanosoma cruzi 2 dually infected in BALB/c mouse assessed as cure rate. An outline of the steps:
(§1)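 Mice counted cured when fresh blood examination, hemoculture, blood PCR, ELISA and FC-ALTA were all negative. Mice negative by parasitology and FC-ALTA but positive by ELISA were counted as dissociated and also cured. Observed cure rate per group = cured animals / total infected treated animals × 100. Each genotype combination was run in replicate batches.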

For assay [2], the system named is Trypanosoma cruzi. Put plainly: Antimicrobial activity against Trypanosoma cruzi 1 dually infected in BALB/c mouse assessed as cure rate. An outline of the steps:
as §1

Assay [3] concerns Trypanosoma cruzi. Kind of assay: Antimicrobial activity against Trypanosoma cruzi 1 and Trypanosoma cruzi 2 dually infected in BALB/c mouse assessed as cure rate. The essentials: as §1
For assay [4], the system named is Trypanosoma cruzi. Kind of assay: Antimicrobial activity against Trypanosoma cruzi genotype 32 infected in BALB/c mouse assessed as cure rate. The essentials:
as §1

Assay [5] deals with Trypanosoma cruzi. Put plainly: Antimicrobial activity against Trypanosoma cruzi genotype 39 and genotype 32 dually infected in BALB/c mouse assessed as cure rate. The essentials: as §1
The test system of assay [6] is Trypanosoma cruzi. Put plainly: Antimicrobial activity against Trypanosoma cruzi infected in BALB/c mouse assessed as parasitemia remaining by PCR method. The essentials: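 Orbital sinus blood taken 30 days after treatment into 6 M guanidine–0.2 M EDTA (pH 8.0), 1:2, and kept at room temperature. PCR used primers S35/S36 with 3.5 mM MgCl2: 5 min at 94°C, then 35 cycles of 95°C/65°C/72°C for 1 min each, then 10 min final extension. Products were resolved on 6% polyacrylamide with silver staining.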

Assay [7] concerns Trypanosoma cruzi. Put plainly: Antimicrobial activity against Trypanosoma cruzi genotype 19 and genotype 32 dually infected in BALB/c mouse assessed as cure rate. An outline of the steps:
as §1

Assay [8] has as its system Trypanosoma cruzi. Kind of assay: Antimicrobial activity against Trypanosoma cruzi 2 infected in BALB/c mouse assessed as cure rate. An outline of the steps: as §1
The subject of assay [9] is Trypanosoma cruzi. Kind of assay: Antimicrobial activity against Trypanosoma cruzi genotype 39 infected in BALB/c mouse assessed as cure rate. The essentials:
as §1

Assay [10] concerns Trypanosoma cruzi. Put plainly: Antimicrobial activity against Trypanosoma cruzi infected in BALB/c mouse assessed as parasitemia remaining by ELISA. An outline of the steps:
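Conventional ELISA on sera taken 2 and 3 months after treatment and stored at –20°C. Sera were tested at 1:80 in PBS against an alkaline-extract antigen of Y strain parasites grown to exponential phase in LIT medium. Bound antibody was detected with peroxidase anti-mouse IgG and read at 490 nm. Per-plate cutoff = mean of 10 negative sera + 2 SD.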

Assay [11] has as its system Trypanosoma cruzi. Kind of assay: Antimicrobial activity against Trypanosoma cruzi Bug2148 cl1 and Trypanosoma cruzi MAS cl11 dually infected in BALB/c mouse assessed as cure rate. An outline of the steps: as §1
Assay [12] deals with Trypanosoma cruzi. Put plainly: Antimicrobial activity against Trypanosoma cruzi OPS21 cl11 and Trypanosoma cruzi MAS cl11 dually infected in BALB/c mouse assessed as cure rate. An outline of the steps:
as §1

Assay [13] has as its system Trypanosoma cruzi. Put plainly: Antimicrobial activity against Trypanosoma cruzi 1 infected in BALB/c mouse assessed as cure rate. The essentials: as §1
Assay [14] has as its system Trypanosoma cruzi. Kind of assay: Antimicrobial activity against Trypanosoma cruzi genotype 19 infected in BALB/c mouse assessed as cure rate. An outline of the steps:
as §1

The subject of assay [15] is Trypanosoma cruzi. Kind of assay: Antimicrobial activity against Trypanosoma cruzi 1 and Trypanosoma cruzi dually infected in BALB/c mouse assessed as cure rate. The essentials: as §1
Assay [16] concerns Trypanosoma cruzi. Kind of assay: Antimicrobial activity against Trypanosoma cruzi infected in BALB/c mouse assessed as parasitemia remaining by FC-ALTA. An outline of the steps:
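Flow cytometric detection of antibodies to live trypomastigotes, microplate format, on sera taken 3 months after treatment and diluted 1:1,500. IgG was detected with FITC-labelled goat anti-mouse IgG. Read-out was percentage of positive fluorescent parasites, relative to a conjugate-only control; >20% was scored positive. Positive and negative controls ran in each batch.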

Assay [17] has as its system Trypanosoma cruzi. Kind of assay: Antimicrobial activity against Trypanosoma cruzi genotype 19 and genotype 39 dually infected in BALB/c mouse assessed as cure rate. The essentials: as §1
The subject of assay [18] is Trypanosoma cruzi. Kind of assay: Antimicrobial activity against Trypanosoma cruzi genotype 20 and genotype 19 dually infected in BALB/c mouse assessed as cure rate. The essentials: as §1
Assay [19] concerns Trypanosoma cruzi. Put plainly: Antimicrobial activity against Trypanosoma cruzi infected in BALB/c mouse assessed as cure rate. An outline of the steps: as §1
Assay [20] deals with Trypanosoma cruzi. Kind of assay: Antimicrobial activity against Trypanosoma cruzi infected in BALB/c mouse assessed as parasitemia remaining in fresh blood. An outline of the steps: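 Tail-vein blood examined daily by light microscopy for living trypomastigotes up to day 60 after infection.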
For assay [21], the system named is Trypanosoma cruzi. Kind of assay: Antimicrobial activity against Trypanosoma cruzi genotype 20 infected in BALB/c mouse assessed as cure rate. An outline of the steps: as §1
Assay [22] relates to Trypanosoma cruzi. Put plainly: Antimicrobial activity against Trypanosoma cruzi infected in BALB/c mouse assessed as parasitemia remaining in hemoculture. The essentials: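 Orbital sinus blood taken 30 days after treatment was inoculated into 3 ml LIT medium and kept at 28°C. Tubes were checked for parasites at days 30, 60, 90 and 120 of culture.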

Consider `O=C(Cn1ccnc1[N+](=O)[O-])NCc1ccccc1` [BENZNIDAZOLE], for which the Activity is 59.1% in the assay with Trypanosoma cruzi [1]; below 33% in the assay on Trypanosoma cruzi [2]; 17.4% in the assay on Trypanosoma cruzi [3]; 70% in the assay on Trypanosoma cruzi [4]; 59.1% in the assay on Trypanosoma cruzi [5]; 93% in the assay on Trypanosoma cruzi [6]. In addition, the Activity is reported as 22.7% in the assay with Trypanosoma cruzi [7]; 70% in the assay on Trypanosoma cruzi [8]; 50% with Trypanosoma cruzi [9]; 96.4% in the assay with Trypanosoma cruzi [10]; 83.3% with Trypanosoma cruzi [11]; 14.3% in the assay on Trypanosoma cruzi [12]. For the same compound, the Activity with Trypanosoma cruzi [13] was determined as 35.4%; in the assay on Trypanosoma cruzi [14] it was 70%; in the assay with Trypanosoma cruzi [15] it was 24%; in the assay with Trypanosoma cruzi [16] it was 99%; in the assay on Trypanosoma cruzi [17], 25.9%; in the assay with Trypanosoma cruzi [18], 0%. The Activity in the assay with Trypanosoma cruzi [19] is given as 54.4%; in the assay on Trypanosoma cruzi [20], 19.8%; in the assay with Trypanosoma cruzi [21] it was 0%; in the assay with Trypanosoma cruzi [22], 79.3%.
